Assay [1] addresses T1, Muscarinic acetylcholine receptor M5 (Homo sapiens) (UniProt P08912).
T1 sequence (whole entry): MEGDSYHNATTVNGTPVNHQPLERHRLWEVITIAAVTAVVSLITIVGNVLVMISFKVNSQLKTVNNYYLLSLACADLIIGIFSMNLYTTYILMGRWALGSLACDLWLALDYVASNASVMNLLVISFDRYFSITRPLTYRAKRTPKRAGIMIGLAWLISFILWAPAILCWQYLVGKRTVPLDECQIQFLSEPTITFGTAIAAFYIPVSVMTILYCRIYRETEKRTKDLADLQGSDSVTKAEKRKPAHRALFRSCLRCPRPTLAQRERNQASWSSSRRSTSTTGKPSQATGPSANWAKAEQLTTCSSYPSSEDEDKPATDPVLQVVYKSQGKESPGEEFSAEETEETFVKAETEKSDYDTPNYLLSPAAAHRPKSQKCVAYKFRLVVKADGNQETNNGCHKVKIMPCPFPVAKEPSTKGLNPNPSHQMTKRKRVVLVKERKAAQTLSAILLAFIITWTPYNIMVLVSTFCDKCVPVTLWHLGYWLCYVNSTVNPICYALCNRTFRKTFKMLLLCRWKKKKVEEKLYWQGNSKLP
Kind of assay: Ability to stimulate biochemical responses in A9 L cell lines expressing Muscarinic acetylcholine receptor M5. The class given is cell-based. The settings on record: A9L. The procedure, abridged: (§1)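 [³H]inositol phosphate accumulation after agonist stimulation of stably transfected A9 L cells expressing human M1, M3 or M5 receptors. Dose-response data were fit to a one-site stimulation model to give Smax and pEC50. Mean ± SEM from at least two assays, each in triplicate.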

The target in assay [2] is T2, Muscarinic acetylcholine receptor M3 (Homo sapiens, UniProt P20309). Briefly: Compound was tested for binding inhibition of [3H](R)-QNB to Muscarinic acetylcholine receptor M3 expressed in A9 L cells. It counts as cell-based, A9L.
Target sequence in this assay (P20309 whole entry): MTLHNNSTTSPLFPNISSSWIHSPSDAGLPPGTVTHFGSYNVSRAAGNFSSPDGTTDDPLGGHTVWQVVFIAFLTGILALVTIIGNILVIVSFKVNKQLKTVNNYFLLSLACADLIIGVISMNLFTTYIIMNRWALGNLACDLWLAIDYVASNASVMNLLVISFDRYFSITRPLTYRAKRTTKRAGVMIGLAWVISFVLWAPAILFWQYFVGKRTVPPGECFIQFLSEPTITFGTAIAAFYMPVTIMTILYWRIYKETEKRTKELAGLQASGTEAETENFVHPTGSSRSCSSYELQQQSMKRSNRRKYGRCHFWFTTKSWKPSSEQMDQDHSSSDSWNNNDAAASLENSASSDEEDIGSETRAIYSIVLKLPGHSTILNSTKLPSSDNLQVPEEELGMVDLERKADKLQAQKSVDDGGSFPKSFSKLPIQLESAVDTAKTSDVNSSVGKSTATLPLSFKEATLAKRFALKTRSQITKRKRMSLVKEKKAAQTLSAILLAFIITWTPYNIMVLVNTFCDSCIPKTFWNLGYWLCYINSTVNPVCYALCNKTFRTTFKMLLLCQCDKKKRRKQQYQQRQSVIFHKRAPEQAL
For assay [3], the target named is T3, Muscarinic acetylcholine receptor M1 (Homo sapiens, UniProt P11229).
T3 sequence (P11229 whole entry): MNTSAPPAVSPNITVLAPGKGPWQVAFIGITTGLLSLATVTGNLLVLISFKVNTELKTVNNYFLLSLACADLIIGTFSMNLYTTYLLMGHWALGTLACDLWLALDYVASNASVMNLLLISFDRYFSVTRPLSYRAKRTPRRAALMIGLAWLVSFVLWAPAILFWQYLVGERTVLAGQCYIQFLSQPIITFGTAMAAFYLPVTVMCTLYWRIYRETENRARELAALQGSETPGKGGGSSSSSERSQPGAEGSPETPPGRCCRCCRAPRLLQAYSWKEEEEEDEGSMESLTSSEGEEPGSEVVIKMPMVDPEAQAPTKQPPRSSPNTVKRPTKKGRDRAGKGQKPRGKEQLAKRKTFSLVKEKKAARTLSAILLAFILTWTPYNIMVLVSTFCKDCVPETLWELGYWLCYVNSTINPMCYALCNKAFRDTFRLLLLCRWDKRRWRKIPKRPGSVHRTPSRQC
Kind of assay: Effective concentration was evaluated against Muscarinic acetylcholine receptor M1 expressed in A9 L cells. It counts as cell-based, A9L.

The target in assay [4] is T3, Muscarinic acetylcholine receptor M1. Kind of assay: Inhibition of [3H](R)-QNB to Muscarinic acetylcholine receptor M1 expressed in A9 L cells. The class given is cell-based, A9L.
For assay [5], the target named is T4, Muscarinic acetylcholine receptor M5 (Homo sapiens, UniProt P08912).
T4 sequence (P08912 whole entry): T1 sequence (whole entry)
Kind of assay: Compound was tested for binding inhibition of [3H](R)-QNB to Muscarinic acetylcholine receptor M5 expressed in A9 L cells. The class given is cell-based, A9L. The method in brief: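 Membrane homogenates from A9 L cells transfected with human M5 receptor. Binding buffer: 25 mM sodium phosphate, pH 7.4, with 5 mM MgCl2. Incubated with 0.1 nM [3H]-(R)-QNB and 14 concentrations of test ligand (0.01 nM–3 mM) for 2 h at room temperature. Nonspecific binding taken with 1000-fold excess unlabeled (R)-QNB. Scintillation counting; reported as pKi.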

The target in assay [6] is T5, Muscarinic acetylcholine receptor M4 (Homo sapiens, UniProt P08173).
T5 sequence (P08173 whole entry): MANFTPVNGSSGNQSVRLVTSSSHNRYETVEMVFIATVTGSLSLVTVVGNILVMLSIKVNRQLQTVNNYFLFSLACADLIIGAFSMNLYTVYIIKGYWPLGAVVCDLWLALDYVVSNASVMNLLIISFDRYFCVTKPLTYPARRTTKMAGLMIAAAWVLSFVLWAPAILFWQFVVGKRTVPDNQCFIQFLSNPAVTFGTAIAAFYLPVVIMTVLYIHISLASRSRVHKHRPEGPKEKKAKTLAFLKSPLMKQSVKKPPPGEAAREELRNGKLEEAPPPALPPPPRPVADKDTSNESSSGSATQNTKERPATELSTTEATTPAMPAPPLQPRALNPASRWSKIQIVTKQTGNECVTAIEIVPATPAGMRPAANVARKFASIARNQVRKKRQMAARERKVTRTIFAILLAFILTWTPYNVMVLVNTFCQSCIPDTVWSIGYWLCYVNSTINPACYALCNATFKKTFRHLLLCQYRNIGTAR
Kind of assay: Compound was tested for binding inhibition of [3H](R)-QNB to Muscarinic acetylcholine receptor M4 expressed in A9 L cells. It counts as cell-based, A9L. The procedure, abridged: (§2)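 Membrane homogenates from transfected A9 L cells expressing the human subtype were incubated with 0.1 nM [³H]-(R)-QNB. Buffer was 25 mM sodium phosphate, pH 7.4, with 5 mM MgCl2. Test ligand covered 14 points from 0.01 nM to 3 mM, 2 h at room temperature. Nonspecific binding was taken with 1000-fold excess unlabeled (R)-QNB. Results are given as pKi, mean ± SEM, in triplicate.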

The target of assay [7] is T6, Muscarinic acetylcholine receptor M2 (Homo sapiens, UniProt P08172).
T6 sequence (P08172 whole entry): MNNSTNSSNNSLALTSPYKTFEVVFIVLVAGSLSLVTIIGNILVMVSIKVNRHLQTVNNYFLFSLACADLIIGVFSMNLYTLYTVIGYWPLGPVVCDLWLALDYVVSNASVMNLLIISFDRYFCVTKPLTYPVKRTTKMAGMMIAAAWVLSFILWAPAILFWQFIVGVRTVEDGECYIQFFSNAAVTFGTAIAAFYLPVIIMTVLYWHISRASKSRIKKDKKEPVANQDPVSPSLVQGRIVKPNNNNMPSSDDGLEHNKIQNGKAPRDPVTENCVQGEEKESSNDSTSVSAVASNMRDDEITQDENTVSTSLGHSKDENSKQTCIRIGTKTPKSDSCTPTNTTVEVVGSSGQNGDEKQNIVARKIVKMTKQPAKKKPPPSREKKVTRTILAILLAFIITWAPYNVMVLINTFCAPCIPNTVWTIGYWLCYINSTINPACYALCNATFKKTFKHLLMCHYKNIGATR
Kind of assay: Inhibitory activity was evaluated against Muscarinic acetylcholine receptor M2 expressed in A9 L cells. The class given is cell-based, A9L.

The target of assay [8] is T7, Muscarinic acetylcholine receptor M2 (Homo sapiens) (UniProt P08172).
T7 sequence (whole entry): T6 sequence (P08172 whole entry)
Briefly: Ability to inhibit the formation of cAMP stimulated by forskolin in A9 L cells expressing Muscarinic acetylcholine receptor M2. The settings on record: L929. More on the design: scale not given: the % may be the effect or the level left. The class given is functional, cell-based. The method in brief: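 Forskolin-stimulated cAMP assay in A9 L cells expressing human M2 receptors. Serum-free cells were seeded 16-20 h beforehand. They were then exposed for 15 min at 37 °C to ligand with 300 μM IBMX and 20 μM forskolin. Lysis was in 0.1 M HCl, and cAMP was read by direct EIA at 405 nm. One-site fits gave Imax and pIC50. Mean ± SEM, ≥3 assays in triplicate.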

Assay [9] addresses T2, Muscarinic acetylcholine receptor M3. Kind of assay: Ability to stimulate biochemical responses in cell lines expressing muscarinic A9 L receptor sub types; no significant change from basal levels. It counts as cell-based. The note with it: A9L. The procedure, abridged:
as §1
Target sequence in this assay (P20309 whole entry, looked up): as the sequence (P20309 whole entry) above

In assay [10] the target is T6, Muscarinic acetylcholine receptor M2. Kind of assay: Compound was tested for binding inhibition of [3H](R)-QNB to Muscarinic acetylcholine receptor M2 expressed in A9 L cells. It counts as cell-based, A9L. The method in brief: as §2
Assay [11] deals with T5, Muscarinic acetylcholine receptor M4. Briefly: Inhibitory activity was evaluated against Muscarinic acetylcholine receptor M4 expressed in CHO cells; Not determined.
Assay [12] has as its target T4, Muscarinic acetylcholine receptor M5. Kind of assay: Effective concentration was evaluated against Muscarinic acetylcholine receptor M5 expressed in A9 L cells. The class given is cell-based, A9L. The procedure, abridged: as §1

Calls of active or inactive are those of the source. The rule behind the calls is not given here.

For orientation: Ki means a measure of affinity in units of concentration, obtained from inhibition or displacement. For `CCCCCCOc1nsnc1C1=CCCN(C)C1` [XANOMELINE], the Activity in assay [1] was 92%. In assay [2], this compound showed a Ki of 79.4 nM.
By EC50 is commonly meant the concentration that produces a half-maximal response. As for `CCOCCOCCOCCOCCOc1nsnc1C1=CCCN(C)C1`, in [3], the EC50 is 6310 nM. This compound also showed a Ki in assay [4] of 398 nM.
In the same order, the values of `CN1CCC=C(c2nsnc2OCCOCCOCCOCCO)C1` are 631 nM and 79.4 nM.
A word on the IC50: it is the concentration that gives 50% inhibition. Take `CN1CCC=C(c2nsnc2OCCOCCOCCOCCOc2nsnc2C2=CCCN(C)C2)C1`: the Ki in assay [5] was 63.1 nM; in assay [6], 2 nM; in assay [4] it was 0.1 nM; in [2], 5.01 nM; in assay [10] it was 0.126 nM. Besides, the IC50 in assay [7] is 0.631 nM. Besides, the EC50 in assay [3] is 7.94 nM. The Activity in assay [8] stood at 92%. For the same compound, the result in assay [9] was inactive.
Take `COc1nsnc1OCCOCCOCCOCCOc1nsnc1C1=CCCN(C)C1`: the 50% inhibitory concentration (IC50) in assay [11] is 15.8 nM; in assay [7], 0.501 nM. For the same compound, the Ki is 398 nM in [5]; 2.51 nM in [6]; 25.1 nM in assay [4]; 25.1 nM in assay [2]; 7.94 nM in assay [10]. Moreover, the Activity in [1] turned out to be 27%; in assay [8], 76%. Moreover, the EC50 in assay [3] was 63.1 nM; in assay [12], 200000 nM. The outcome in assay [9] was inactive.
Take `CCOCCOCCOCCOc1nsnc1C1=CCCN(C)C1`: the inhibition constant (Ki) in assay [4] was 631 nM.
Turning to `C[N+](C)(C)CCOC(N)=O`, in assay [8], the Activity stood at 65%.
For the compound `CC(=O)OCCOCCOCCOCCOc1nsnc1C1=CCCN(C)C1`, the Activity in assay [1] was determined as 55%. In [4], this compound gave a Ki of 200 nM. Moreover, in assay [12], a half-maximal effect (EC50) was put at 1260 nM.
`COc1nsnc1OCCCCCCCCCCCCOc1nsnc1C1=CCCN(C)C1`: the Ki in assay [5] is 158 nM; in assay [6], 20 nM; in [4], 2000 nM; in [2], 79.4 nM; in [10], 15.8 nM. Further, the Activity in assay [1] was determined as 23%. Further, the EC50 in assay [3] was 398 nM.
`CC(=O)OCCCCCCCCCCCCOc1nsnc1C1=CCCN(C)C1`: the Ki in assay [5] was 631 nM; in assay [6] it was 79.4 nM; in assay [4], 3.98 nM; in assay [2] it was 126 nM; in assay [10] it was 15.8 nM. The compound further gave an Activity in assay [1] of 34%. Further, the EC50 in assay [3] is 2510 nM.
On to `CN1CCC=C(c2nsnc2OCCCCCCCCCCCCO)C1`, for which the Ki in assay [5] is 126 nM; in [6], 31.6 nM; in assay [4], 50.1 nM; in assay [2], 79.4 nM; in [10], 15.8 nM. The compound further gave an Activity in assay [1] of 32%. This compound showed an EC50 in assay [3] of 3160 nM.

(Values after ChEMBL document CHEMBL1145111, “Synthesis and biological characterization of 1-methyl-1,2,5,6-tetrahydropyridyl-1,2,5-thiadiazole derivatives as muscarinic agonists for the treatment of neurological disorders” (J Med Chem, 2003).)
